Activity calls are given as the source filed them. The rule behind the calls is not given here.
Tests used:
[1] = (§1) Inhibition of Hsp90-dependent luciferase renaturation in rabbit reticulocyte after 30 mins by luciferase refolding assay; design: species or system Oryctolagus cuniculus
In short: (§2)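 Luciferase in stability buffer (0.5 mg/mL) heat-denatured at 41 °C for 10 min. Compound in DMSO (1 μL) mixed with cold mix (Tris pH 7.7, Mg(OAc)2, KCl, ATP, creatine phosphate), creatine phosphokinase and denatured luciferase. Started with rabbit reticulocyte lysate diluted in 20 mM Tris-HCl pH 7.4/75 mM KCl. Ran 30 min at 25 °C, then luciferin/ATP buffer added and light read over 10 s. IC50 taken against DMSO control. Triplicates, at least two experiments.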

SK-BR-3 [2] = test: Induction of Hsp90-dependent Her2 protein degradation in Skbr3 cells after 24 hrs by ELISA; type: functional, cell-based; settings: Homo sapiens, SK-BR-3, 24 h
In short: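 SkBr3 cells seeded at 3000/well and attached overnight, then exposed to compounds at varying concentrations for 24 h. Cell number checked under the microscope against DMSO wells. Cells then washed, fixed and permeabilized in −20 °C methanol, and blocked with 5% BSA/PBST. Probed overnight at 4 °C with rabbit anti-Her2 (1:500), then with HRP anti-rabbit IgG (1:1000) for 2 h. Read by chemiluminescence.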

MCF7 [3] = test: Antiproliferative activity against MCF7 cells after 72 hrs; type: functional, cell-based; settings: Homo sapiens, MCF7, 72 h
In short: (§3)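 Seeded at 2000 cells/well and left to attach overnight at 37 °C, 5% CO2. MCF-7 cells kept in 1:1 DMEM:Ham's F-12 with non-essential amino acids, 2 mM L-glutamine, pen/strep and 10% FBS. SkBr3 cells kept in McCoy's 5A with the same supplements. Compounds added over a range of concentrations in DMSO (1% final). After 72 h, viable cells counted by MTS/PMS. 1% DMSO wells set as 100% proliferation.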

SK-BR-3 [4] = test: Antiproliferative activity against SkBr3 cells after 72 hrs; type: functional, cell-based; settings: Homo sapiens, SK-BR-3, 72 h; in short: as §3
Oryctolagus cuniculus = species: Oryctolagus cuniculus; test: as §1; in short: as §2
MCF7 [5] = test: Induction of Her2 degradation in MCF7 cells; type: functional, cell-based; settings: Homo sapiens
In short: (§4)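 MCF-7 cells seeded at 1×10^6 per dish and attached overnight. Compound added at varying concentrations for 36 h at 37 °C, 5% CO2. Client protein loss assessed by western blot. Controls: GA 500 nM and DMSO.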

MCF7 [6] = test: Induction of Raf1 degradation in MCF7 cells; type: functional, cell-based; settings: Homo sapiens; in short: as §4
MCF7 [7] = test: Induction of AKT degradation in MCF7 cells; type: functional, cell-based; settings: Homo sapiens; in short: as §4

Row | Structure (SMILES) | IC50 [1] | IC50 (SK-BR-3 [2]) | IC50 (MCF7 [3]) | IC50 (SK-BR-3 [4]) | Activity (Oryctolagus cuniculus) | Activity (MCF7 [5]) | Activity (MCF7 [6]) | Activity (MCF7 [7])
1 | Oc1ccc(O)c(SCCCCN2CCOCC2)c1 | 120 µM | 4.7 µM | 19 µM | 7.8 µM |  |  |  | 
2 | Cc1cc2nn(-c3ccc(Cl)cc3)nc2cc1NC(=O)C(C)C | 0.12 µM | > 100 µM | > 100 µM | > 100 µM |  |  |  | 
3 | CCOc1ccccc1NC(=O)CSc1ccccn1 |  | > 100 µM | > 100 µM | > 100 µM | inactive |  |  | 
4 | Oc1c(C(Nc2cccc(Cl)c2)c2ccncc2)ccc2cccnc12 (stereo unspecified) | 36 µM | 33 µM | 4 µM | 23 µM |  |  |  | 
5 | CCNC(=O)c1c(N)sc2c1CCCCC2 | 23 µM | 44 µM | 93 µM | 76 µM |  |  |  | 
6 | C=CCOc1ccccc1/C=C1\C(=O)N(c2cccc(Cl)c2)N=C1C | 4.5 µM | 51.6 µM | 34 µM | 39 µM |  |  |  | 
7 | O=C(CSc1nnnn1-c1ccc(F)cc1F)Nc1ccc2c(c1)OCCO2 | 4.4 µM | > 100 µM | > 100 µM | > 100 µM |  |  |  | 
8 | Cc1ccc(Nc2cc(C)c(O)c(C)c2)cc1 | 6.7 µM | 10.9 µM | 9.1 µM | 15 µM |  |  |  | 
9 | COc1ccc(C(=O)/C=C(\C)Nc2ccccc2O)cc1 | 15 µM | 21.3 µM | > 100 µM | 25 µM |  |  |  | 
10 | COc1ccc(/C=C2/SC(=O)NC2=O)cc1OC | 190 µM | > 100 µM | > 100 µM | > 100 µM |  |  |  | 
11 | CSc1nnc2c(n1)OC=Nc1ccccc1-2 | 15 µM | > 100 µM | > 100 µM | > 100 µM |  |  |  | 

Second part, led by results:

Row | IC50 [1] | IC50 (SK-BR-3 [2]) | IC50 (MCF7 [3]) | IC50 (SK-BR-3 [4]) | Activity (Oryctolagus cuniculus) | Structure (SMILES) | Activity (MCF7 [5]) | Activity (MCF7 [6]) | Activity (MCF7 [7])
12 | 16 µM | 4.4 µM | 3 µM | 2.4 µM |  | CCOC(=O)Oc1ccc2c(c1)C(C)=CC(C)(C)N2 | Active | Active | Active
13 | 1.9 µM | 12.5 µM | 2.1 µM | 15 µM |  | CCOc1ccc(Nc2nc(-c3sc(NC(C)=O)nc3C)cs2)cc1 | Active | Active | Active
14 | 7 µM | 8.9 µM | 25 µM | 9 µM |  | CCc1ccc(O)c(/N=C/c2cccc(C)c2O)c1 |  |  | 
15 |  | 64 µM | 41 µM | 55 µM | inactive | Cc1c(Cc2ccccc2)sc(NC(=O)c2ccc([N+](=O)[O-])cc2)c1C(N)=O |  |  | 
16 | 55 µM | > 100 µM | > 100 µM | > 100 µM |  | Nc1ncc(-c2cccs2)s1 |  |  | 
17 | 2.1 µM | > 100 µM | > 100 µM | > 100 µM |  | CC1=NN(c2ccc(Cl)cc2)C(=O)C1 |  |  | 
18 | 22 µM | > 100 µM | > 100 µM | > 100 µM |  | COc1ccccc1CNC(=O)c1ccc(C)cc1 |  |  | 
19 | 13 µM | 67 µM | > 100 µM | 42 µM |  | N#CC1=C(N)N2C(=C(C#N)C1c1cccs1)Sc1ccccc12 (stereo unspecified) |  |  | 
20 | 15 µM | 61 µM | 44 µM | 55 µM |  | Cc1nc(N)sc1-c1csc(Nc2ccccc2)n1 |  |  | 

Reference: ChEMBL document CHEMBL1146364, “High-throughput assay for the identification of Hsp90 inhibitors based on Hsp90-dependent refolding of firefly luciferase” (Bioorg Med Chem, 2007)
